According to ChEMBL document CHEMBL4342478, “Discovery of Potent N-Ethylurea Pyrazole Derivatives as Dual Inhibitors of Trypanosoma brucei and Trypanosoma cruzi” (ACS Med Chem Lett, 2020):
In brackets after ≈: the same amount, converted by molar mass. Activity calls are given as the source filed them. No cut-off for these calls is given here.

What was measured:
[1] = tested on: Plasmodium falciparum; assay: Antiplasmodial activity against erythrocytic stage of Plasmodium falciparum after 48 hrs by [3H]-hypoxanthine incorporation assay; type: functional, organism-based
[2] = tested on: Leishmania donovani; assay: AntiLeishmanial activity against amastigote form of Leishmania donovani MHOM/ET/67/L82 after 72 hrs by Alamar blue dye based fluorometric analysis; type: functional, organism-based
[3] = Selectivity index, ratio of IC50 for human HEK293 cells incubated for 69 hrs by resazurin dye based fluorescence analysis to IC50 for antitrypanosomal activity against Trypanosoma brucei brucei BS427; type: toxicity; conditions: read-out: Ratio IC50
[4] = tested on: Trypanosoma brucei rhodesiense; assay: Antitrypanosomal activity against blood stream form of Trypanosoma brucei rhodesiense STIB900 after 72 hrs by Alamar blue based fluorometric assay; type: functional, organism-based
[5] = tested on: Trypanosoma brucei brucei; assay: Antitrypanosomal activity against Trypanosoma brucei brucei BS427 after 48 hrs by resazurin dye based fluorescence assay; type: functional, organism-based
Procedure, shortened: (§1)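 IC50 values are the mean of two independent experiments. The T. b. brucei assay uses free parasites. The T. cruzi assay uses intracellular parasites in H9c2 host cells.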

[6] = tested on: Trypanosoma cruzi; assay: Antitrypanosomal activity against Trypanosoma cruzi Tulahuen C2C4 trypomastigotes infected in rat L6 cells after 96 hrs by photometric analysis; type: functional, organism-based
[7] = tested on: Trypanosoma cruzi; assay: Antitrypanosomal activity against Trypanosoma cruzi infected in rat H9C2 cells by DRAQ5 DNA dye based imaging analysis; type: functional, organism-based; procedure, shortened: as §1
[8] = Selectivity index, ratio of cytotoxicity against rat H9C2 cells to IC50 for antitrypanosomal activity against Trypanosoma cruzi infected in rat H9C2 cells; type: toxicity, cell-based; conditions: read-out: Selectivity Index
[9] = Kinetic solubility of compound at pH 2 to 6.5 by nephelometry; type: physicochemical; conditions: buffer, read-out: Kinetic_solubility
[10] = Metabolic stability in human liver microsomes; type: ADME, Microsome
[11] = tested on: Trypanosoma brucei brucei; assay: Antitrypanosomal activity against bloodstream form of Trypanosoma brucei brucei Lister 427; type: functional, organism-based
[12] = Selectivity index, ratio of cytotoxicity against human HEK293 cells to IC50 for antitrypanosomal activity against bloodstream form of Trypanosoma brucei brucei Lister 427; type: toxicity, cell-based; conditions: read-out: Selectivity Index
Procedure, shortened: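 Ratio of HEK293 cytotoxicity to the IC50 against free, non-intracellular T. b. brucei parasites. IC50 values are the average of two independent experiments.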

[13] = tested on: Trypanosoma cruzi; assay: Trypanosomacidal activity against Trypanosoma cruzi strain Y trypomastigotes assessed as reduction in number of infected cells at faster rate at 20 uM measured for 24 to 96 hrs by Hoechst 33342 staining based fluorescence imaging assay; type: functional, organism-based
[14] = tested on: Trypanosoma cruzi; assay: Antitrypanosomal activity against Trypanosoma cruzi Tulahuen C4 infected in mouse 3T3 cells by Hoechst/HCS CellMask green dye based assay; type: functional, organism-based; conditions: Tulahuen C4, NIH3T3
[15] = Selectivity index, ratio of cytotoxicity against mouse 3T3 cells to IC50 for antitrypanosomal activity against Trypanosoma cruzi Tulahuen C4 infected in mouse 3T3 cells; type: toxicity, cell-based; conditions: read-out: Selectivity Index
[16] = Trypanosoma brucei, BS427, 48 h, read-out: IC50

SMILES	selectivity ratio at 69 h [3]	IC50 [5, 16] [nM]	IC50 [7] [nM]	selectivity ratio [8]	other results
O=C(NCCn1ccc(-c2ccccc2F)n1)N1CCCCC1	185	60	–	–	Activity [1]: Active; Activity [2]: Active; Activity [4]: Active; Activity [6]: Active
O=C(NCCn1ccc(-c2ccc(F)cc2)n1)N1CC[C@@H](F)C1	922	86	250	200	–
Cc1cccc(-c2ccn(CCNC(=O)N3CCCCC3)n2)c1	232	360	320	158	–
O=C(NCCn1ccc(-c2cccc(F)c2)n1)N1CCCCC1	197	50	–	–	Activity [1]: Active; Activity [2]: Active; Activity [4]: Active; Activity [6]: Active
O=C(NCCn1ccc(-c2ccccc2Cl)n1)N1CCCCC1	361	120	130	398	–
CC(C)OC(=O)NCCn1ccc(-c2ccccc2)n1	82	1000	–	–	–
COc1ccccc1-c1ccn(CCNC(=O)N2CCCCC2)n1	32	2600	–	–	–
O=C(NCCn1ccc(-c2ccccc2)n1)N1CCCCCC1	215	390	630	79	–
O=C(NCCn1ccc(-c2ccc(Cl)cc2)n1)N1CCCCC1	35	1200	1000	50	–
O=C(NCCn1ccc(-c2ccccc2)n1)N1CCCC1	128	650	–	–	–
O=C(NCCn1ccc(-c2ccccc2)n1)N1CC[C@@H](F)C1	732	108	790	63	–
N#Cc1ccccc1-c1ccn(CCNC(=O)N2CCCCC2)n1	18	4700	13000	4	–
CCN(CC)C(=O)NCCn1ccc(-c2ccccc2)n1	42	2000	3200	16	–
O=C(NCCn1ccc(-c2ccc(F)c(F)c2)n1)N1CCCC1	3630	22	100	501	Activity [1]: Active; Activity [2]: Active; Activity [4]: Active; Activity [6]: Active; solubility kinetic [9]: 12.5 to 25 µg/mL (≈ 39 to 78 µM); Stability [10]: Stable
Cc1ccccc1-c1ccn(CCNC(=O)N2CCCCC2)n1	240	350	320	158	–
COc1ccc(-c2ccn(CCNC(=O)N3CCCCC3)n2)cc1	12	7100	25000	2	–
N#Cc1cccc(-c2ccn(CCNC(=O)N3CCCCC3)n2)c1	236	350	400	126	–
N#Cc1ccc(-c2ccn(CCNC(=O)N3CCCCC3)n2)cc1	–	–	40000	1	–
CC(C)(C)C(=O)NCCc1csc(-c2cccc(F)c2)n1	–	–	2300	27	IC50 [11]: 800 nM; selectivity ratio [12]: > 96
O=C(NCCn1ccc(-c2ccc(F)cc2)n1)N1CCCC1	1060	75	320	158	–

SMILES	selectivity ratio at 69 h [3]	IC50 [5, 16] [nM]	IC50 [7] [nM]	selectivity ratio [8]	other results
O=C(NCCn1ccc(-c2ccc(F)cc2)n1)N1CCCCC1	161	60	–	–	Activity [1]: Active; Activity [2]: Active; Activity [4]: Active; Activity [6]: Active; Stability [10]: Stable
O=C(NCCn1ccc(-c2ccc(F)c(F)c2)n1)N1CC[C@@H](F)C1	4840	16	100	501	Activity [1]: Active; Activity [2]: Active; Activity [4]: Active; Activity [6]: Active
O=C(NCCn1ccc(-c2ccccc2)n1)N1CCOCC1	13	6600	25000	2	–
CC(C)NC(=O)NCCn1ccc(-c2ccccc2)n1	11	7500	–	–	–
Cc1ccc(-c2ccn(CCNC(=O)N3CCCCC3)n2)cc1	16	5300	10000	5	–
O=C(NCCn1ccc(-c2ccc(F)cc2F)n1)N1CCCCC1	1880	45	–	–	–
O=C(NCCn1ccc(-c2ccc(F)cc2)n1)N1CC[C@H](F)C1	2450	32	130	398	Activity [1]: Active; Activity [2]: Active; Activity [4]: Active; Activity [6]: Active
O=C(NCCn1ccc(-c2ccccc2)n1)C1CCCC1	39	1100	3200	16	–
O=C(NCCn1ccc(-c2cccc(Cl)c2)n1)N1CCCCC1	327	130	130	398	–
O=C(CCn1ccc(-c2ccccc2)n1)Nc1ccccc1	–	–	–	–	IC50 [5]: Not Active
CC(CNC(=O)N1CCCCC1)n1ccc(-c2ccccc2)n1 (stereo not given)	358	230	200	251	–
O=C(Cn1ccnc1[N+](=O)[O-])NCc1ccccc1	–	–	–	–	Activity [13]: Active
O=C(NCCn1ccc(-c2ccccc2)n1)N1CC[C@H](F)C1	1300	61	250	200	–
CC(Cn1ccc(-c2ccccc2)n1)NC(=O)N1CCCCC1 (stereo not given)	131	640	1000	50	–
O=C(NCCn1ccc(-c2ccc(F)c(F)c2)n1)N1CCCCC1	2910	27	–	–	IC50 [14]: 119 nM; selectivity ratio [15]: 616
O=S(=O)(NCCn1ccc(-c2ccccc2)n1)c1ccccc1	–	–	50000	1	IC50 [5]: Not Active
O=C(NCCn1ccc(-c2ccccc2)n1)c1ccccc1	102	610	50000	1	–
c1ccc(CNCCn2ccc(-c3ccccc3)n2)cc1	–	–	–	–	IC50 [5]: Not Active
COc1cccc(-c2ccn(CCNC(=O)N3CCCCC3)n2)c1	67	1200	4000	13	–
